Reference: PMC8048584 (Chemmedchem, 2021)
pIC50: −log10 of the molar value.

Target: human DDR1 (Homo sapiens, UniProt Q08345)
Assay: Off-chip Mobility Shift Assay
Type: biochemical
Outline: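 Carried out by a contract kinase profiling service, with details in the Supporting Information. IC50 (50 % inhibition) was read from semi-logarithmic dose-response plots of the test compound. Each value is the mean of duplicate samples.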

Sequence of human DDR1 (Q08345 19-913): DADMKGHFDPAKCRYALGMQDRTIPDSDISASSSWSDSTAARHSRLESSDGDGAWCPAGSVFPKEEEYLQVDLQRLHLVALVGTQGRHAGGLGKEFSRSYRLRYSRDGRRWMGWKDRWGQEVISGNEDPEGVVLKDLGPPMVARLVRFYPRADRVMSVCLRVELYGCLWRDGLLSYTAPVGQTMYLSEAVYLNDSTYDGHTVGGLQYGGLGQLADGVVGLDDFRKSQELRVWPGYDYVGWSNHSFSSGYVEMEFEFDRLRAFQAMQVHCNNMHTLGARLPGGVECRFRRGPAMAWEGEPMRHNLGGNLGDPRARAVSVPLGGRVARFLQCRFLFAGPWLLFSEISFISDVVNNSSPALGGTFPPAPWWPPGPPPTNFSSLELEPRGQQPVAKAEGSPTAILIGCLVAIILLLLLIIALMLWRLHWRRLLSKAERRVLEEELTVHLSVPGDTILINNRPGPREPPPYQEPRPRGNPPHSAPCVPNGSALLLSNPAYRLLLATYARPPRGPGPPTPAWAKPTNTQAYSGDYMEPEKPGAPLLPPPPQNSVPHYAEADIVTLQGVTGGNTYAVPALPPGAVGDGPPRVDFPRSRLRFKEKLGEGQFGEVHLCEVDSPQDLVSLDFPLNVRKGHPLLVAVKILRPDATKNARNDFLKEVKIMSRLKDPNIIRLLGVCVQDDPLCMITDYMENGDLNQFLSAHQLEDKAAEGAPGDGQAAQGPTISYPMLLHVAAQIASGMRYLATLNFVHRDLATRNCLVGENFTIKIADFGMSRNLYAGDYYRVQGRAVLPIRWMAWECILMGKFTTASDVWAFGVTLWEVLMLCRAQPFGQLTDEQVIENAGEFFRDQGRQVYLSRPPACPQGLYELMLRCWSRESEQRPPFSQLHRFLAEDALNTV

pIC50: 7.03
Structure (SMILES): O=C(Nc1ccc(Cl)c(COc2cccnc2)c1)c1cccc(C(F)(F)F)c1 [Compound 3, N‐(4‐chloro‐3‐((pyridin‐3‐yloxy)methyl)phenyl)‐3‐(trifluoromethyl)benzamide]
